Where two headings read alike, the source gives them in different places.
Key:
[1] = molecular target: T1, Notum (Homo sapiens, UniProt Q6P988); test: Notum inhibition assay; type: biochemical; settings: for time-dependence of Notum inhibition: pre-incubation 3 and 33 min; for inhibition manner against Notum: inhibition kinetic analyses, Lineweaver-Burk plots
T1 sequence (Q6P988 20-496): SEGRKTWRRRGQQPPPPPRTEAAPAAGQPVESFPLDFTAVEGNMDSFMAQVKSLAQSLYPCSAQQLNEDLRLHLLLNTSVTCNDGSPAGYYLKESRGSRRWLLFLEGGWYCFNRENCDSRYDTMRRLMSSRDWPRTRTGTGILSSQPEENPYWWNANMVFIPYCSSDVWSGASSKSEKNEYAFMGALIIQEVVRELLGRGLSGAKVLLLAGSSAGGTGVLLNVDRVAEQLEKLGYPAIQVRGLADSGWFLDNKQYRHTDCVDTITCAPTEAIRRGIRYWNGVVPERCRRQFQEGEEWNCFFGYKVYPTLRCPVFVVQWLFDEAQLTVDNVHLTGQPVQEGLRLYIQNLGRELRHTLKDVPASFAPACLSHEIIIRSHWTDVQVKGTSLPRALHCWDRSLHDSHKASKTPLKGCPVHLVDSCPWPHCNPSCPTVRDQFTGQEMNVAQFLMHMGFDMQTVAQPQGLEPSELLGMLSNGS
In short: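 Notum expressed and purified per an earlier protocol. The 200 μL mix held 10 μM OPTS, 0.1 M Tris-HCl pH 7.4 and inhibitor, preincubated at 37 °C for 3 min. For time-dependence, parallel preincubations of 3 and 33 min ran before OPTS addition. Product fluorescence was read at ex 403/em 510 nm after subtracting no-enzyme blanks. IC50 came from nonlinear regression.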

[2] = system: MC3T3-E1 cells; test: CCK-8 cell viability assay; type: cell-based; settings: CCK-8, Fig. S5
[3] = system: MC3T3-E1 cells; test: Osteoblast differentiation: ALP level, ALP staining and alizarin red S staining; type: cell-based; settings: for level of ALP: MC3T3-E1 osteoblasts, induced differentiation 5 days, Fig. S6
In short: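 MC3T3-E1 cells were grown in DMEM with 10% FBS and 1% penicillin-streptomycin at 37 °C, 5% CO2. Cells were seeded at 2 × 10³ cells/well for 24 h, then moved to induction medium (10 mM β-glycerophosphate, ascorbic acid) with Dex and test compound added together. ALP staining (BCIP/NBT) followed 7 days and 4% paraformaldehyde fixation (RT, 15 min). ARS staining followed 21 days. Both were viewed by microscope.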

[4] = molecular target: T1, Notum; settings: cited from earlier work
[5] = system: MC3T3-E1 cells; test: RNA sequencing of Dex-challenged osteoblasts; type: cell-based
In short: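 Dex-treated MC3T3-E1 cells then received test compound and were cultured for 7 days. Total RNA was extracted from control (DMSO), Dex and Dex plus test compound groups for sequencing.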

[6] = system: healthy mice; test: Safety assessment of rhein in mice; type: in vivo, C57BL/6J mice; settings: 200 mg/kg orally once daily for 14 days, vs control
In short: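 One group received 0.5% CMC-Na vehicle. The other received test compound at 200 mg/kg orally once daily for 14 days. At the end, serum plus heart, liver, spleen, lung and kidney were collected. Data are mean ± standard deviation, compared by Student's t-test (P < 0.05).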

[7] = system: Dex-induced osteoporosis mice; test: In vivo anti-osteoporosis effects in Dex-induced osteoporosis mice; design: species or system C57BL/6J mice; settings: for cortical and cancellous bones (micro-CT, H&E): rhein 40 and 80 mg/kg i.g. 5 weeks, PTH i.p., vs Dex
[8] = cited from earlier work
[9] = cited from earlier work; remark: listed apart in the source
[10] = treatment 7 days, Dex-challenged MC3T3-E1

| IC50 [1] [nM] | time-dependence of Notum inhibition [1] | Compound | Ki [1] [nM] | inhibition manner against Notum [1] | growth rates of MC3T3-E1 cells [2] | level of ALP [3] | cortical and cancellous bones (micro-CT, H&E) [7] | also measured |
| --- | --- | --- | --- | --- | --- | --- | --- | --- |
| 946 ± 55.1 | not time-dependent | Cc1cc(O)c2c(c1)C(=O)c1cccc(O)c1C2=O [Chrysophanol] | – | – | – | – | – | – |
| 286 ± 23.5 | not time-dependent | Cc1cc(O)c2c(c1)C(=O)c1cc(O)cc(O)c1C2=O [Emodin] | 276 | competitive | not enhanced | significantly up-regulated | – | pro-differentiation effects on MC3T3-E1 cells ([3]; relative high dose 5 μM): slight pro-differentiation effects |
| – | – | C=C1C(=O)O[C@@H]2C[C@@]3(C)CCCC(=C)[C@@H]3C[C@H]12 [Isoalantolactone] | – | – | – | – | – | IC50 ([4]; previously reported natural Notum inhibitor ref 41): 60.6 nM |
| – | – | Cn1c(=O)c2c(ncn2C)n(C)c1=O [caffeine] | – | – | – | – | – | IC50 ([4]; previously reported natural Notum inhibitor ref 46): 200000 nM |
| – | – | parathyroid hormone 1–34 [PTH, reference compound] | – | – | – | – | thickened significantly | – |

| Compound | IC50 [1] [nM] | time-dependence of Notum inhibition [1] | Ki [1] [nM] | inhibition manner against Notum [1] | growth rates of MC3T3-E1 cells [2] | level of ALP [3] | cortical and cancellous bones (micro-CT, H&E) [7] | also measured |
| --- | --- | --- | --- | --- | --- | --- | --- | --- |
| O=C(O)c1cc(O)c2c(c1)C(=O)c1cccc(O)c1C2=O [Rhein] | 9.98 ± 0.84 | not time-dependent | 13.6 | competitive | not enhanced | significantly up-regulated | thickened significantly | reduced ALP staining intensity and decreased matrix mineralisation level ([3]; 0.5 μM, Dex-challenged MC3T3-E1 cells): totally restored; ALP staining intensity and matrix mineralisation level of osteoblasts ([3]; dose-dependent, ALP day 7, ARS day 21, Dex-treated MC3T3-E1): significantly increased; pro-differentiation effects on MC3T3-E1 cells ([3]; low dose 0.5 μM): more significant pro-differentiation effects; expression of Wnt signaling-related genes (WNT6, GSK3β) and osteogenic differentiation-related genes (RUNX2, BMP4) ([5]; Dex-challenged MC3T3-E1, RNA sequencing): significantly restored; genes downregulated in comparison to the Dex-challenged group [5, 10]: 78; genes upregulated in comparison to the Dex-challenged group [5, 10]: 67; body weight at the outset and at the end of animal tests [6]: no noticeable discrepancy; serum safety indicators (ALB, ALP, ALT, AST, CK, CREA, GLU, TC, TG, TP, BUN) [6]: no significant difference; Notum expression levels in cortical bone (immunofluorescence) ([7]; Dex-challenged mice treated with rhein): significantly suppressed; BV/TV and BMD at the distal femur ([7]; rhein group, micro-CT): did not increase significantly; BMD increase at the mid femur ([7]; rhein group, micro-CT, compared with distal femur): more prominent; oral bioavailability [8]: very lower; metabolic stability [9]: poor |

— PMC12936682 (Journal of Pharmaceutical Analysis, 2025)
